The values that follow come from ChEMBL document CHEMBL3525967, “In vitro glucuronidation of the antibacterial triclocarban and its oxidative metabolites” (Drug Metab Dispos, 2012).

The nature of series [1]: Intrinsic clearance in cynomolgus monkey liver microsomes after 30 mins by LC-ESI-MS analysis. The following applies: 0.5 h. In kind it is ADME, Macaca fascicularis. A digest of the protocol: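 2'-OH-TCC at 0.2, 0.5, 1, 2, 3, 5, 10 and 50 µM incubated with liver microsomes (alamethicin, MgCl2, saccharolactone, UDPGA; 37 °C), sampled at 5, 10, 15 and 30 min. Samples ≥5 µM diluted 1:9 in ACN; LC-ESI-MS. KM and vmax fitted from rate vs concentration; intrinsic clearance derived from these; mean and SD of three.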

A short description of series [2]: Drug excretion in Sprague-Dawley rat urine assessed as N-glucuronide-triclocarban formation at 1 mg/kg, po by LC-MS analysis. Format: ADME, organism-based. The arrangement: dose 1 mg/kg, route oral. The following applies: in vivo.
The target in series [3] is T1, UDP-glucuronosyltransferase 1A9 (Homo sapiens, UniProt O60656).
T1 sequence (O60656 whole entry): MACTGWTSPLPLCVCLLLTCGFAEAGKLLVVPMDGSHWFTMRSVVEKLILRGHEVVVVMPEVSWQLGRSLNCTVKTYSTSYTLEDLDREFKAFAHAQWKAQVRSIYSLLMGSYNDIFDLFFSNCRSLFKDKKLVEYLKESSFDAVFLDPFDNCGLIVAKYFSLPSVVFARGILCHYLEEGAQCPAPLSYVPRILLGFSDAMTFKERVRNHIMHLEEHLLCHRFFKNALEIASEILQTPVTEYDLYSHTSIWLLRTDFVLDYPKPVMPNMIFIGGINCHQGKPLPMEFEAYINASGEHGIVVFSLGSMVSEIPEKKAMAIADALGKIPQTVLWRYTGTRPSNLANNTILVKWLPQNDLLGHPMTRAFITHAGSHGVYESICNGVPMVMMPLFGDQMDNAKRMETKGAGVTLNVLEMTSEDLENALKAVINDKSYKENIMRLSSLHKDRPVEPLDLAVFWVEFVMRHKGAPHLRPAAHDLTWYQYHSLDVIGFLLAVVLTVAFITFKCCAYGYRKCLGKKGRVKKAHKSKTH
Description: Drug metabolism assessed as human UGT1A9-mediated N'-glucuronide-triclocarban formation expressed in baculovirus infected insect sf9 cells incubated for 5 mins prior to UDPGA addition measured after 30 mins by LC-ESI-MS analysis. In kind it is ADME. The following applies: sf9, 0.5 h. Put shortly:
(§1)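 TCC was incubated at 10 µM (2% DMSO) in 100 mM phosphate pH 7.4 with alamethicin-treated microsomes or Supersomes, 10 mM MgCl2 and 10 mM saccharolactone. After 5 min pre-incubation at 37 °C, UDPGA was added to start the reaction. Protein was raised up to 2 mg/mL. Samples were quenched in ACN with 1 µM DCC internal standard, centrifuged, and N-glucuronides detected by LC-ESI-MS/MS in SRM mode.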

Series [4] is described as follows: Drug excretion in Sprague-Dawley rat urine assessed as N'-glucuronide-triclocarban formation at 1 mg/kg, po by LC-MS analysis. In kind it is ADME, organism-based. The arrangement: dose 1 mg/kg, route oral. The conditions noted are these: in vivo.
Series [5] is described as follows: Drug excretion in monkey urine. In kind it is ADME, tissue-based, Macaca mulatta. The following applies: rhesus monkey, read-out: Drug excretion.
The nature of series [6]: Drug metabolism in human kidney microsomes assessed as N'-glucuronide-triclocarban formation incubated for 5 mins prior to UDPGA addition measured after 5 to 30 mins by LC-UV analysis. Format: ADME. Put shortly:
(§2)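 Pooled human kidney or liver microsomes (liver: 25 mixed-gender donors), 5 µg protein, in 200 µL 100 mM potassium phosphate pH 7.4. Alamethicin pre-treated on ice 15 min. Final 10 µM TCC (2% DMSO), with 10 mM MgCl2 and 10 mM saccharolactone, preincubated 5 min at 37 °C. Started with UDPGA (20 mM stock). Sampled at 5, 10, 15 and 30 min into ACN containing 1 µM DCC internal standard.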

Series [7] is described as follows: Inhibition of human recombinant soluble epoxide hydrolase using CMNPC as substrate.
Series [8] is described as follows: Drug metabolism in B6C3F1 mouse liver microsomes assessed as N'-glucuronide-triclocarban formation incubated for 5 mins prior to UDPGA addition measured after 30 mins by LC-UV-ESI-MS/MS analysis. The following applies: 0.5 h. In kind it is ADME. A digest of the protocol:
as §1
For orientation: Liver microsomes are a subcellular fraction often used to study metabolism.

Series [9] concerns Liver microsome. Put plainly: Drug metabolism in human liver microsomes assessed as N-glucuronide-triclocarban formation incubated for 5 mins prior to UDPGA addition measured after 5 to 30 mins by LC-UV analysis. In kind it is ADME. Put shortly:
as §2

Series [10] can be described thus: Drug metabolism in human intestinal microsomes assessed as N-glucuronide-triclocarban formation incubated for 5 mins prior to UDPGA addition measured after 5 to 30 mins by LC-UV analysis. In kind it is ADME, Intestine, Microsome. Put shortly: (§3)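 Microsomes or UGT Supersomes (5 µg protein) were held 15 min on ice with alamethicin in 100 mM potassium phosphate pH 7.4. TCC was added at 10 µM (2% DMSO) with 10 mM MgCl2 and 10 mM saccharolactone, pre-warmed 5 min at 37 °C, then started with UDPGA. Samples at 5, 10, 15 and 30 min were quenched in ACN. Product was read by LC-UV at 265 nm; rate came from regression over time, three incubations.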

Series [11] has as its target T2, UDP-glucuronosyltransferase 2B4 (Homo sapiens, UniProt P06133).
T2 sequence (P06133 whole entry): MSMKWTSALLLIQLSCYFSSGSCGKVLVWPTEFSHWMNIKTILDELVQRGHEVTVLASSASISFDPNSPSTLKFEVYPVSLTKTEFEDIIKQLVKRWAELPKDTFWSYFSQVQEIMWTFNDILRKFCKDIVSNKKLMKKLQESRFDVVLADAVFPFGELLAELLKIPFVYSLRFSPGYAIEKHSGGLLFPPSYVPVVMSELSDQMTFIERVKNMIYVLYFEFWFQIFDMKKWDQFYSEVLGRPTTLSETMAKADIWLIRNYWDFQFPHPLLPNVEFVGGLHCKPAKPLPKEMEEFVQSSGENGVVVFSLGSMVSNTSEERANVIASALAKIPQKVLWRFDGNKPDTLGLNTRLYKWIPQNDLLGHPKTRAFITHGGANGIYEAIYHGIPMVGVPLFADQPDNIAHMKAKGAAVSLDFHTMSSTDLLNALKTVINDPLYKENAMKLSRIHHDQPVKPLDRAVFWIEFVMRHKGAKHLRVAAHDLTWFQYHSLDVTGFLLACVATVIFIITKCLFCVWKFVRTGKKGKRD
Put plainly: Drug metabolism assessed as human UGT2B4-mediated N-glucuronide-triclocarban formation expressed in baculovirus infected insect sf9 cells incubated for 5 mins prior to UDPGA addition measured after 5 to 30 mins by LC-UV analysis. Format: ADME. A digest of the protocol:
as §3

A short description of series [12]: Drug metabolism in cynomolgus monkey liver microsomes assessed as N'-glucuronide-triclocarban formation incubated for 5 mins prior to UDPGA addition measured after 5 to 30 mins by LC-UV analysis. In kind it is ADME, Macaca fascicularis. Put shortly: as §3

Each structure is given as a SMILES string.

Regarding `O=C(Nc1ccc(Cl)c(Cl)c1)Nc1ccc(Cl)cc1O`, in series [1], the CLH was determined as 19100 µL/min/mg.

Regarding `O=C(Nc1ccc(Cl)cc1)Nc1ccc(Cl)c(Cl)c1` [TRICLOCARBAN], the Drug excretion result in series [2] and in series [4] was “metabolite_not_detected” in each case. Also, the Drug metabolism result in series [3] was “metabolite_detected”; in series [6], “metabolite_not_detected”; in series [8], “metabolite_detected”; in series [9], “metabolite_not_detected”; in series [10] it was “metabolite_not_detected”; in series [11], “metabolite_not_detected”. For the same compound, in [12], the Drug metabolism result was “metabolite_not_detected”. For the same compound, in series [5], the dose excreted is 25%. Besides, the IC50 – broadly, the point on the concentration scale where inhibition reaches its midpoint – in series [7] came out at 0.024 µM.
